Test results reported in ChEMBL document CHEMBL4406881, “Design, synthesis and biological evaluation of benzoylacrylic acid shikonin ester derivatives as irreversible dual inhibitors of tubulin and EGFR” (Bioorg Med Chem, 2019).
Active and inactive are the calls of the source. The rule behind the calls is not given here.

Key:
[1] = system: A549; experiment: Antimigratory activity against human A549 cells measured up to 48 hrs by phase contrast microscopic based wound healing assay; type: functional, cell-based
Outline: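 A549 monolayer seeded at 2×10^5 cells per cm² overnight, incubated 24 h, then scratched with a micropipette tip. The same cell-free area was imaged by phase-contrast microscopy at 0, 24 and 48 h. Wound area was outlined by image analysis to quantify the reduction in cell-free space; n = 3.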

[2] = biological target: Epidermal growth factor receptor (Homo sapiens, UniProt P00533); experiment: Potency index, ratio of shi-konin IC50 to compound IC50 for inhibition of C-terminal His-tagged N-terminal GST-tagged human EGFR (668 to 1210 residues) expressed in baculovirus infected Sf9 cells after 30 mins in presence of gamma-[32p-ATP] binding assay
Epidermal growth factor receptor, sequence (P00533 whole entry, the tested form may be a part): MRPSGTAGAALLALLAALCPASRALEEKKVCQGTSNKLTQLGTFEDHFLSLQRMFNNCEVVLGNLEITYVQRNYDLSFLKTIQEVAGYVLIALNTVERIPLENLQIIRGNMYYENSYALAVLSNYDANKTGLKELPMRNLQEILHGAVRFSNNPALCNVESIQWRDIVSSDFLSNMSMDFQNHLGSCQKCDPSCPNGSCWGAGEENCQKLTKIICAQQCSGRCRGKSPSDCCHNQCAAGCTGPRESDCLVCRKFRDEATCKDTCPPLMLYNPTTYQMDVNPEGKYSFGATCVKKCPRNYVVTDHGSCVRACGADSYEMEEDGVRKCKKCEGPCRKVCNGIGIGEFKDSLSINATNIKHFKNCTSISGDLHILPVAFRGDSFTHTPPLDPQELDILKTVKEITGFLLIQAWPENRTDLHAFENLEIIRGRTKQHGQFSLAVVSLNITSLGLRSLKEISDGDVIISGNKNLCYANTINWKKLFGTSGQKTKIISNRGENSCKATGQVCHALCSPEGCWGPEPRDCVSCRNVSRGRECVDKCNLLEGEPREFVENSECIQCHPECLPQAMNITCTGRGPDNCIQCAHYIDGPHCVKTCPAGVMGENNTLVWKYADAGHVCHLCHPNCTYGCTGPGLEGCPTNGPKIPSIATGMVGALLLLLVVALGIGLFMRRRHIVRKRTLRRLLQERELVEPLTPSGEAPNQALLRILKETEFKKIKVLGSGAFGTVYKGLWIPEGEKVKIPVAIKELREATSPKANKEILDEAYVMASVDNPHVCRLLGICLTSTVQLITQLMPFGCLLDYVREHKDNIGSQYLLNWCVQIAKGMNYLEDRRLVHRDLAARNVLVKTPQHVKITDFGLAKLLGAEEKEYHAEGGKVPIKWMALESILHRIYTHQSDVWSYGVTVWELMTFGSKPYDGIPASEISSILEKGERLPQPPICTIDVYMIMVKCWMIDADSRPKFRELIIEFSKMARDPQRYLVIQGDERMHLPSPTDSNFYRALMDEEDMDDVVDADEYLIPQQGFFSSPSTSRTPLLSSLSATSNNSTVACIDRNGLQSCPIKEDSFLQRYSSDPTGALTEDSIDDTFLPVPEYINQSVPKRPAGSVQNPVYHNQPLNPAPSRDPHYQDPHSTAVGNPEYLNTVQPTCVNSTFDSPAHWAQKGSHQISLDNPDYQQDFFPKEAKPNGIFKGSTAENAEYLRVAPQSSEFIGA

[3] = system: A549; experiment: Cell cycle arrest in human A549 cells assessed as accumulation at G1 phase at 2 uM after 24 hrs by RNAse A/ PI staining based flow cytometric analysis (reference value: 73.30%); type: functional
Outline: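 A549 cells at 5.0×10^4 per well were grown 12 h at 37 °C. Treatment was 0, 2, 4 or 8 µM for 24 h, or 8 µM for 0, 12, 24 or 36 h. Cells were fixed in 70% ethanol at −20 °C for at least 12 h, then stained in PBS with 0.1 mg/mL RNase A and 5 µg/mL PI. At least 10,000 events per sample were collected by flow cytometry to give G0/G1, S and G2/M percentages.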

[4] = system: A549; experiment: Antiproliferative activity against human A549 cells assessed as reduction in cell viability after 24 hrs by MTT assay; type: functional, cell-based; details: A549, 24 h
[5] = system: A549; experiment: Induction of apoptosis in human A549 cells assessed as late apoptotic cells at 8 uM after 36 hrs by Annexin-V/PI staining based flow cytometry analysis (reference value: 6.55%); type: functional
Outline: (§1)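 A549 cells seeded overnight at 37 °C, 5% CO2, then exposed to 0, 2, 4, 8 or 12 µM for 24 h (dose series) or 8 µM for 0, 12, 24, 36 h (time series). Harvested, PBS-washed, stained with Annexin V-FITC and PI in binding buffer 15 min at room temperature in the dark, analysed by flow cytometry; three independent experiments.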

[6] = biological target: Tubulin (Homo sapiens) (UniProt P68371+Q9H4B7+P0DPH7+P68366+Q13509+Q71U36+P04350+Q3ZCM7+P07437+P68363+Q9BQE3+Q6PEY2+Q13885+Q9BVA1+Q9BUF5); experiment: Induction of tubulin depolymerization in human A549 cells at 4 to 8 uM after 24 hrs by DAPI staining based fluorescence microscopic analysis; type: cell-based
Outline: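 Cells were fixed in 4% paraformaldehyde, permeabilised with 1% Triton, and blocked with 5% BSA. Staining used anti-tubulin (1:200) overnight, then Cy3 anti-mouse IgG (1:1500) 1 h, then DAPI 1 µg/mL. Imaging by confocal microscopy.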

[7] = system: A549; experiment: Induction of apoptosis in human A549 cells assessed as early apoptotic cells at 2 uM after 24 hrs by Annexin-V/PI staining based flow cytometry analysis (reference value: 1.15%); type: functional
[8] = system: A549; experiment: Induction of apoptosis in human A549 cells assessed as increase in late apoptotic cells at 4 to 12 uM after 12 hrs by PI-staining based flow cytometric analysis; type: functional, cell-based
Outline: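 JC-1 staining of A549 cells treated for 12 h. CCCP-treated wells, 20 min at 37 °C, served as positive control. Collected cells were incubated with JC-1 solution at 37 °C for 30 min, washed, and analysed by flow cytometry for the fraction with high ΔΨm and for PI-positive cells. Results are mean ± S.E.M. of three replicates.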

[9] = system: A549; experiment: Antitumor activity against ip dosed human A549 cells xenografted in Balb/c mouse assessed as inhibition of tumor volume by measuring fold reduction at 4 mg/kg, ip administered once every two days for 32 days relative to untreated control; type: functional
Outline: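 Female BALB/c nude mice, 5-6 weeks old, injected in the flank with 6×10^6 A549 cells in 0.1 mL ice-cold PBS. After two weeks, tumours averaging 90 mm³ were allocated by volume to 5 groups of n = 8. Drugs in DMSO were given ip once every two days, 16 doses in total; a DMSO vehicle group served as control. Tumour volume (L×S²/2) and body weight were recorded every two days; mice were killed on day 32.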

[10] = system: A549; experiment: Induction of apoptosis in human A549 cells assessed as necrotic cells after at 8 uM 36 hrs by Annexin-V/PI staining based flow cytometry analysis (reference value: 2.98%); type: functional; outline: as §1
[11] = system: A549; experiment: Induction of apoptosis in human A549 cells at 8 uM by Annexin-V/PI staining based flow cytometry analysis; type: functional, cell-based; details: TDE = time-dependent effect; outline: as §1
[12] = system: A549; experiment: Induction of apoptosis in human A549 cells assessed as early apoptotic cells at 8 uM after 36 hrs by Annexin-V/PI staining based flow cytometry analysis (reference value: 2.02%); type: functional
[13] = system: A549; experiment: Inhibition of Wnt/beta-catenin signaling pathway in human A549 cells assessed as increase in axin-2 expression by Western blot analysis; type: cell-based
Outline: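 A549 cells in 6-well plates were lysed in RIPA buffer with protease inhibitors on ice for 30 min and cleared at 4 °C. Protein was quantified by BCA, run on SDS-PAGE and transferred to PVDF. Membranes were blocked with milk, probed with primary antibody (1:1000) overnight at 4 °C, then secondary antibody (1:3000-1:5000) 1 h at RT. Detection by ECL; band densitometry normalised to GAPDH (β-actin also used). Three independent experiments.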

[14] = system: A549; experiment: Induction of apoptosis in human A549 cells assessed as early apoptotic cells at 8 uM after 24 hrs by Annexin-V/PI staining based flow cytometry analysis (reference value: 2.02%); type: functional
[15] = system: HeLa; experiment: Antiproliferative activity against human HeLa cells assessed as reduction in cell viability after 24 hrs by MTT assay; type: functional, cell-based
Outline: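 MTT colorimetric assay. Cells in log phase in medium with 10% FBS were seeded at 10⁴ cells/well and left overnight at 37 °C, 5% CO₂ to reattach. Compounds were added at 0.1, 1, 10 and 100 μM in 10% FBS for 24 h. IC50 reported as mean ± SD of three independent experiments.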

[16] = system: A549; experiment: Induction of apoptosis in human A549 cells assessed as viable cells at 2 uM after 24 hrs by Annexin-V/PI staining based flow cytometry analysis (reference value: 91.4%); type: functional; details: A549, 24 h, read-out: Activity; outline: as §1
[17] = system: A549; experiment: Induction of apoptosis in human A549 cells assessed as necrotic cells after at 2 uM 24 hrs by Annexin-V/PI staining based flow cytometry analysis (reference value: 1.81%); type: functional; outline: as §1
[18] = system: A549; experiment: Induction of apoptosis in human A549 cells assessed as late apoptotic cells at 2 uM after 24 hrs by Annexin-V/PI staining based flow cytometry analysis (reference value: 5.69%); type: functional
[19] = system: A549; experiment: Induction of apoptosis in human A549 cells assessed as early apoptotic cells at 12 uM after 24 hrs by Annexin-V/PI staining based flow cytometry analysis (reference value: 1.15%); type: functional
[20] = system: A549; experiment: Induction of apoptosis in human A549 cells assessed as viable cells at 8 uM after 12 hrs by Annexin-V/PI staining based flow cytometry analysis (reference value: 88.4%); type: functional; details: A549, 12 h, read-out: Activity; outline: as §1

- Ratio IC50 [2]: 6
- IC50 [4]: 4.37 µM
- Activity [6]: Active
- IC50 [15]: 7.93 µM
SMILES: CC(C)=CC[C@@H](OC(=O)/C=C\C(=O)c1ccc(F)cc1)C1=CC(=O)c2c(O)ccc(O)c2C1=O
- inhibition [1]: Dose-dependent effect
- Activity [3]: 61.67%
- Activity [5]: 41%
- Activity [7]: 4.62%
- Activity [8]: inactive
- fold change (FC) [9]: 6
- Activity [10]: 3%
- Activity [11]: Tde
- Activity [12]: 43.8%
- inhibition [13]: Dose-dependent effect
- Activity [14]: 31.7%
- viability at 2 µM [16]: 83.7%
- Activity [17]: 2.2%
- Activity [18]: 9.45%
- Activity [19]: 42.6%
- viability at 8 µM [20]: 79%
